≈ marks a conversion by molar mass, not a printed value.
Tests used:
[1] = Inhibition of peroxynitrite-induced 3-nitrotyrosin formation by HPLC; assay type: functional
Method in brief: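 Equimolar tyrosine and peroxynitrite with compound at increasing concentrations in 100 mM phosphate buffer pH 7.4, 37 °C for 15 min. Peroxynitrite stock quantified at 302 nm (ε 1670 cm⁻¹ M⁻¹), held on ice ≤30 min after thawing. 3-Nitrotyrosine measured by HPLC; control peroxynitrite plus tyrosine; mean ± SD of 3 independent experiments.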

[2] = test system: Radical scavenging activity; assay: Antioxidant activity assessed as DPPH radical scavenging activity by microplate reader assay; assay type: functional; parameters: concentration or dose not given beside the values
Method in brief: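 Compounds or ascorbic acid standard added to DPPH radical in methanol, ratio 1:9; incubated dark 37 °C 30 min; absorbance decrease read at 515 nm on plate reader. Blank of DMSO plus DPPH; solvent control taken as 0% scavenging. Triplicate; reported as % decrease in DPPH absorbance, mean ± SD.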

Hepatitis C virus = assay: Antiviral activity HCV in replicon cells assessed as inhibition of NS3-4A protease activity by RT-PCR; assay type: functional, Hepacivirus hominis
Method in brief: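 Replicon cells seeded at 1×10⁴/well; next day incubated at 37 °C with serially diluted agents in DMEM + 2% FBS + 0.5% DMSO for the indicated period. Total RNA extracted, HCV RNA copy number by quantitative RT-PCR; five replicates per point; ribavirin control. Cytotoxicity by MTS viability in same settings; Huh-7 1×10⁴ or HepG2 4×10⁴ cells/well.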

| Compound | IC50 [1] | Activity [2] | MIC (Hepatitis C virus) |
| --- | --- | --- | --- |
| c1ccc2c(c1)CCCc1c[nH]nc1-2 | 277 µM | 45.4% | 6.22 µg/mL (≈ 33.8 µM) |
| c1ccc2c(c1)CCCc1cnc3ncnn3c1-2 | 315 µM | 27.7% | 2.21 µg/mL (≈ 9.35 µM) |
| N#Cc1cc2c([nH]c1=O)-c1ccccc1CCC2 | 291 µM | 27.4% | 4.45 µg/mL (≈ 18.8 µM) |
| Cc1c(C)c2c(c(C)c1O)CCC(C)(C(=O)O)O2 (configuration not stated) [TROLOX] | 58.4 µM |  |  |
| NC(=O)c1ncn([C@@H]2O[C@H](CO)[C@@H](O)[C@H]2O)n1 [RIBAVIRIN] |  |  | 16.1 µg/mL (≈ 66.1 µM) |
| O=c1cc(-c2ccccc2)nc2n(-c3ccccc3)nc(-c3ccc4c(n3)-c3ccccc3CCC4)n12 | 349 µM | 40% | 1.15 µg/mL (≈ 2.39 µM) |
| c1ccc2c(c1)CCCc1ccc(-c3ccc4ccccc4c3)nc1-2 | 170 µM | 54.2% | 5.98 µg/mL (≈ 18.6 µM) |
| c1ccc2c(c1)CCCc1cnc3nc4ccccc4n3c1-2 | 342 µM | 28.2% | 6 µg/mL (≈ 21 µM) |
| CC(=O)c1cc2c(nc1C)-c1ccccc1CCC2 | 158 µM | 37.2% | 7.09 µg/mL (≈ 28.2 µM) |
| O=C1O[C@H]([C@@H](O)CO)C(O)=C1O |  | 79% |  |
| c1ccc2c(c1)CCCc1cnoc1-2 | 149 µM | 44.1% | 7.66 µg/mL (≈ 41.4 µM) |
| CN(C)/C=C1\CCCc2ccccc2C1=O | 146 µM | 57.9% |  |
| CCOC(=O)c1cc2c(nc1C)-c1ccccc1CCC2 | 329 µM | 54.4% | 3.58 µg/mL (≈ 12.7 µM) |
